An excerpt weighted towards active compounds, which were near 1.5% of everything screened.
Runt-SMMHC FRET – blocks binding of human RUNX1 Runt domain to CBFb-SMMHC. Cerulean-Runt/Venus-CBFb-SMMHC FRET ratio 530/480, 1 h. inhibition, % at 20 µM. 0.74% of 220,000 active. AID 1434;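 active = mean inhibition across duplicate retests at 20 µM reaching about 50%, limit read from the data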;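 note: 0% = DMSO wells and 100% = wells with excess untagged CBFb-SMMHC; inhibitors lower the FRET ratio by blocking Runt binding to CBFb-SMMHC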
Runt-CBFb FRET – Runt domain-CBFb interaction inhibition | 0.46% of 220,000 active | Cerulean-Runt/Venus-CBFb FRET ratio 530/480, 1 h | inhibition, % at 20 µM | Q01196+Q13951;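 active = inhibition over about 50% at 20 µM in the single-dose screen, limit read from the data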;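 note: 0% = DMSO wells and 100% = excess unlabeled CBFb competitor control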
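Measured by: fluorescence energy transfer, 422 nm excitation, 530/480 nm emission; Assay system: Cerulean-Runt domain; Medium: Tris pH 7.5 buffer with BSA; Measure: loss of energy transfer signal; Controls: 5 µM unlabeled CBFb as full-inhibition high control; Incubation: protein complex preformed 1 h, compound exposure 1 h, room temperature, dark.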
Hck Nef HTS – human Hck-Nef kinase inhibition | P08631 | Recombinant Hck-YEEI plus Nef, Z-Lyte FRET kinase assay | inhibition, % at 20 µM | 0.68% of 220,000 active | AID 463187;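 active = Hck-Nef kinase inhibition above about 50%, limit read from the data; inactive = inhibition below that limit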;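 note: 0% = DMSO with Hck plus Nef and 100% = Hck alone without Nef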
Target sequence (P08631 whole entry, looked up): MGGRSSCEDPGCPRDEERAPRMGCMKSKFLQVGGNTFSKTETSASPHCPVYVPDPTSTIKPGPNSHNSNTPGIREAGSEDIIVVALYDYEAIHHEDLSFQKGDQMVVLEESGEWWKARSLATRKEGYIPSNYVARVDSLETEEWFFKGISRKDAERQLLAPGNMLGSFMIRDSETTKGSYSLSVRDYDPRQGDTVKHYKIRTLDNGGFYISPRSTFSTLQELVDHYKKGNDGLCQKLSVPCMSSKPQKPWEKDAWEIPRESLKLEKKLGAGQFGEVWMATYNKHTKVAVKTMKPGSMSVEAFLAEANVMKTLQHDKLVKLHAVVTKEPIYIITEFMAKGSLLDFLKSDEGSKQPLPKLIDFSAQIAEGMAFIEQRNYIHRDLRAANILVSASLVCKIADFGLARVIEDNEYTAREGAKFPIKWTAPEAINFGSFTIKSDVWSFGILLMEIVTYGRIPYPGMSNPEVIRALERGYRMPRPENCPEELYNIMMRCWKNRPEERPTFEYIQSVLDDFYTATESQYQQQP
CaV13 ICDI inh – Primary screen for inhibitors of IQ motif and Ca2+-dependent inactivation inhibitor domain binding in CACNA1D, Förster resonance energy transfer in living cells, …; HEK cells, CFP/YFP FRET ICDI-IQ, plate reader, 10 min; percent FRET-ratio fall versus neutral wells; inhibition, % at 12.3 µM; 0.098% of 340,000 active;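 active = mean replicate inhibition of at least 30% and at least 1% of replicates passing that level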;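 note: 0% = median of the neutral control wells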
RanGTP-Imp inh – disruptors of Ran-importin-beta complex formation – biochemical, FRET, CFP-Ran, YFP-importin-beta, homogeneous, primary screen | 1.1% of 300,000 active | AID 2216 | inhibition, % (test concentration not listed) | cell-free CFP-Ran/YFP-importin-beta FRET ratio;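 active = more than half of the replicate wells show a fall in the fluorescence ratio signal beyond about 16%, limit read from the data, passing the limit was not always enough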;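 note: 0% = DMSO wells and 100% = Ran loaded with GDP instead of GTP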
An asterisk follows results filed as active; u = inconclusive; x = not tested or not shown.

SMILES	Runt-SMMHC FRET	Runt-CBFb FRET	Hck Nef HTS	CaV13 ICDI inh	RanGTP-Imp inh
O=C(NCCCO)c1ccc2[nH]c3c(c2c1)CCCC3	1	3	0	x	11
CC(=O)Nc1ccc(S(=O)(=O)Nc2cc(-c3ccccc3)nn2C)cc1	-1	-1	3	-2	1
COc1ccc(CNC(=O)C2CCN(S(=O)(=O)c3ccc4nc5c(c(C(=O)O)c4c3)CC(C)CC5)CC2)cc1 (stereo unspecified)	x	x	x	-4	1
COc1ccc(C(=O)Nc2cccc(/C(C)=N\NC(=O)c3ccoc3C)c2)cc1OC	x	x	x	x	-4
COCCNc1cc(C)c(C#N)c2nc3ccccc3n12	44	17	70*	-3	25*
Cc1noc(C)c1S(=O)(=O)Nc1ccc(C(=O)N2CCN(c3ccc(Cl)cc3)CC2)cc1	2	1	1	x	0
CCN1/C(=C2/SC(=S)N(NC(C)=O)C2=O)Sc2ccc(Cl)cc21	x	x	x	0	33*
CCN1C[C@@H]2[C@@H]3C(=O)N(C)C(=O)[C@@H]3[C@](Cc3ccccc3)(C1=O)N2C(=O)c1ccccc1	x	x	x	-5	x
CCN(CC)CCNC(=O)c1cc(-c2ccc(Br)s2)nc2ccccc12	x	x	x	-18	1
O=S(=O)(Nc1ccc(-c2nc3cccnc3s2)cc1)c1cc(F)ccc1F	85*	44	115*	-5	10
CCOC(Cn1c(SCC(=O)Nc2cc(C)on2)nc2ccccc2c1=O)OCC	x	x	x	-5	2
COc1ccc(C(c2c(C)n(C)n(-c3ccccc3)c2=O)c2c(C)n(C)n(-c3ccccc3)c2=O)cc1O	-4	0	17	x	x
O=C(/C=C/c1c[nH]c2ccccc12)c1ccccc1	-2	14	5	-10	55*
CCOC(=O)/C(C#N)=C/c1c(N2CCN(Cc3ccc4c(c3)OCO4)CC2)nc2c(C)cccn2c1=O	-17	-11	10	-4	-36
COc1cc(C2CC(c3cccnc3)=NN2c2ccc(F)cc2)cc(OC)c1OC (stereo unspecified)	87*	26	-3	-7	x
Cc1ccc(-n2c(N)c(-c3nc4ccccc4n3C)sc2=S)cc1	0	40	-1	-4	28*
Cc1cccn2c(=O)c(/C=C(\C#N)C(N)=O)c(N3CCN(Cc4ccc5c(c4)OCO5)CC3)nc12	x	122*	1	-3	8
Cc1oc(C)c2c(=O)ccc3c(c12)OC(N)=C(C#N)C3c1ccccc1Cl (stereo unspecified)	32	15	1	x	28*
CCOC(=O)c1c(NC(=O)CCCC(=O)O)sc2c1CCC2	1	2	18	-6	-1
CC(=Nc1ccc(C)cc1)c1sc2ccccc2c1O	51	-45	1	-5	73*
Cc1ccc(S(=O)(=O)c2cc3c(=O)n4ccccc4nc3n(C3CCCCC3)c2=N)cc1	x	x	x	x	48*
CCCCOC(=S)NC(=O)c1sc2ccccc2c1Cl	3	3	3	-5	29*
COC(=O)Cc1c(C)c2ccc(OC(=O)c3ccccc3)cc2oc1=O	17	9	56*	-7	11
O=C(Nc1ncccc1O)c1cc2ccccc2o1	x	x	x	-4	u
O=C(Nc1cccc(C(F)(F)F)c1)c1ccc2nc(-c3ccco3)c(-c3ccco3)nc2c1	-13	1	4	x	47*
SMILES	Runt-SMMHC FRET	Runt-CBFb FRET	Hck Nef HTS	CaV13 ICDI inh	RanGTP-Imp inh
Cc1cccc(NC(=O)c2nc[nH]c2C(=O)N[C@@H](CC(C)C)C(=O)OCc2ccccc2)c1	3	1	23	-5	-1
COC(=O)Cn1c(=O)c2c(n(Cc3ccccc3)c1=O)N/C(=C/c1ccc(OC)cc1)C2=O	30	-20	15	-60	20*
Nc1ccc(-c2nc3ccc(C(=O)O)cc3s2)cc1	86*	36	115*	-15	-6
CCSc1nnc(NC(=O)CSc2nccn2-c2cc(C)cc(C)c2)s1	-2	-3	0	-1	26*
CC(=O)c1c(N2CCN(CCO)CC2)nc(=S)n(-c2ccccc2)c1C	92*	65*	12	-6	62*
CCn1nc(NC(C)=O)c2cc3cccc(C)c3nc21	x	x	x	-19	u
CC(=O)Nc1ccc(N2CCc3c(C)c(C#N)c4nc5ccccc5n4c32)cc1	81*	4	4	x	110*
N#CC1=C(N)C(C#N)(C#N)[C@H](c2ccoc2)[C@H]2CN(Cc3ccccc3)CC=C12	57*	40	23	4	107*

Screens from PubChem BioAssay.
